Results gathered from unrelated publications.
Lines come from different studies, so protocols differ.

COc1nc(-c2cc(C)c(N[C@@H](C)c3c(F)cc(F)cc3F)nn2)ccc1-n1cnc(C)c1  Vd (male CD-1 mouse, plasma; intravenous, 1 mg/kg, single dose): 1.52 L/kg
CNC(=O)c1cc(OC)cc2c(N3CCc4c(cc(Cn5ccnc5)cc4-c4cn(C)nc4C(F)(F)F)C3=O)ccnc12  Vd (male CD-1 mouse, plasma; intravenous, 3 mg/kg): 0.4 L/kg
COc1nc(-c2cc(C)c(N[C@@H](C)c3cc(F)cc(F)c3)nn2)ccc1-n1cnc(C)c1  Vd (male CD-1 mouse, plasma; intravenous, 1 mg/kg, single dose): 2.1 L/kg
CN1CCC(c2ccccc2CC(C)(C)Nc2nc(N3CCOCC3)nc(-n3c(C(F)F)nc4ccccc43)n2)CC1  Vd (mouse, plasma; intravenous, 10 mg/kg, single dose): 5.61 L/kg
CCc1cc(C(=O)NC)c2nccc(N3CCc4c(cc(Cn5ccnc5)cc4-c4cn(C)nc4C(F)(F)F)C3=O)c2c1  Vd (male CD-1 mouse, plasma; intravenous, 3 mg/kg): 0.4 L/kg
CC(C)(C)c1ccc(O)c(CN(Cc2cc(C(C)(C)C)ccc2O)C2CCC(NC(N)=O)CC2)c1 (stereo not shown)  Vd (male C57BL/6 mouse, plasma; intraperitoneal, 25 mg/kg, single dose): 5.6 L
COc1ccc2nccc(N3CCc4c(cc(Cn5ccnc5)cc4-c4cn(C)nc4C(F)(F)F)C3=O)c2c1  Vd (male CD-1 mouse, plasma; intravenous, 3 mg/kg): 1 L/kg
CN1CCN(CC2CCN(c3nccc4[nH]c(-c5cc(F)cc(F)c5)nc34)CC2)CC1  Vd (BALB/c mouse, blood; intravenous, 2 mg/kg): 37 L/kg
CC[C@H](C)[C@@H]1NC(=O)[C@@](C)(NC(=O)[C@H](CCCNC(=N)N)NC(=O)[C@H](CC(C)C)NC(=O)[C@@H](NC(=O)[C@H](CCC(N)=O)NC(=O)[C@H](CC(C)C)NC(C)=O)[C@@H](C)O)CCCC=CCCC[C@@](C)(C(=O)N[C@@H](CC(C)C)C(=O)N[C@@H](Cc2ccc3ccccc3c2)C(N)=O)NC(=O)[C@H](CCCNC(=N)N)NC(=O)[C@H](CCC(N)=O)NC1=O  Vd (male BALB/c mouse, plasma; intravenous, 10 mg/kg): 0.0788 L/kg
CNCCN(C)c1cc(C#N)cc(CCc2cc(C)cc(N)n2)c1  Vd (male BALB/c mouse, brain; intravenous, 2 mg/kg): 44 L/kg
